Measurements taken from ChEMBL document CHEMBL2202957, “Redox potentials, laccase oxidation, and antilarval activities of substituted phenols” (2012).
Active and inactive are the calls of the source. No cut-off for these calls is given here.

Legend:
Trametes versicolor [1] = tested on: Trametes versicolor;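 for Km: kinetic parameters for Trametes versicolor laccase, determined from a spectrophotometric readout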;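 for kcat/Km: measured with the laccase enzyme of Trametes versicolor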
Trametes versicolor [2] = tested on: Trametes versicolor; remark: listed apart in the source;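 for Km: kinetic parameters for Trametes versicolor laccase, determined from a spectrophotometric readout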;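 for kcat/Km: measured with the laccase enzyme of Trametes versicolor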
Trametes versicolor [3] = assay: Inhibition of Trametes versicolor laccase
Anopheles gambiae [4] = assay: Antilarval activity against third-instar larvae of Anopheles gambiae assessed as mortality at 50 ug/L after 72 hrs; format: functional
Procedure, shortened: (§1)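 Third-instar larvae came from a laboratory An. gambiae colony originally from MR4. Groups of 12–15 larvae were held at 25°C in distilled water with larval food. Compound was added from an acetone or water stock to final 50 or 1000 μg/L, with a solvent-only control. Treatments and controls were run four times, and mortality was scored at 72 h.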

Anopheles gambiae [5] = assay: Antilarval activity against third-instar larvae of Anopheles gambiae assessed as mortality at 1000 ug/L after 72 hrs; format: functional
Procedure, shortened: as §1

Culex pipiens molestus = assay: Antilarval activity against third-instar larvae of Culex molestus assessed as mortality at 100 ug/L after 72 hrs; format: functional
Anopheles gambiae [6] = assay: Antilarval activity against third-instar larvae of Anopheles gambiae assessed as effect on cuticle development by microscopic analysis relative to control; format: functional

SMILES	Km (Trametes versicolor [1]) [µM]	kcat (Trametes versicolor [1]) [s⁻¹]	kcat/Km (Trametes versicolor [2]) [M⁻¹ s⁻¹]	inhibition (Trametes versicolor [3])	Activity (Anopheles gambiae [4]) [%]	Activity (Anopheles gambiae [5]) [%]	Activity (Culex pipiens molestus) [%]	Activity (Anopheles gambiae [6])
Nc1ccccc1O	190	37.5	197000	–	–	–	–	–
COc1cc(O)c(Br)c(Cl)c1O	70	18.3	262000	inactive	–	–	–	–
COC1=CC(=O)C(N[C@@H](C)C(=O)OCc2ccccc2)=C(Cl)C1=O	–	–	–	–	5	6.66	–	–
CC(C)=CCc1cc(C(C)(C)C)cc(C(C)(C)C)c1O	–	–	–	–	98.1	98.3	60	Active
O=Cc1cc(O)c(O)c(Cl)c1	40	31.7	792000	inactive	–	–	–	–
Cc1ccc(O)c(N)c1	110	131	1.19e+06	inactive	–	–	–	–
CC1(C)CCc2cc(C(C)(C)C)cc(C(C)(C)C)c2O1	–	–	–	–	5.77	91.7	–	–
COc1cc(C=O)cc(Cl)c1O	2200	105	47800	inactive	–	–	–	–
Nc1ccc(C(=O)O)cc1O	170	42.5	250000	inactive	–	–	–	–
Nc1cc(C(=O)O)ccc1O	70	48.8	698000	inactive	–	–	–	–
Oc1ccc(O)cc1 [HYDROQUINONE]	20	119	594	–	1.25	5.38	–	–
CC(C)(C)c1cc(C(C)(C)C(=O)[O-])cc(C(C)(C)C)c1O.[Na+]	–	–	–	–	5.5	12.3	–	–
Nc1ccccc1N	430	17.3	40300	–	–	–	–	–
Oc1ccccc1O	600	33.5	55800	–	–	–	–	–
Nc1cc(CO)ccc1O	80	63	788000	inactive	–	–	–	–
COc1cc(O)c(O)c(Cl)c1Br	40	89.7	2.24e+06	inactive	–	–	–	–
Oc1cc(O)c(Br)c(Cl)c1O	50	145	2.89e+06	inactive	0	11.4	–	–
CC(C)(C)c1cc(C(C)(C)/C=N/O)cc(C(C)(C)C)c1O	–	–	–	–	5.41	93.1	–	–
CC(C)(C)c1cc(C(C)(C)CO)cc(C(C)(C)C)c1O	–	–	–	–	0	46.7	–	–
CC(C)(C)c1cc(C(C)(C)CNCc2ccccc2)cc(C(C)(C)C)c1O.O=C(O)C(F)(F)F	–	–	–	–	3.71	7.7	–	–
COc1c(O)cc(O)c(Br)c1Cl	70	96	1.37e+06	inactive	–	–	–	–
CC(C)(C)c1cc(C(C)(C)c2ccccc2)cc(C(C)(C)C)c1O	–	–	–	–	93.3	100	–	–
CC(C)(C)c1cc(C(C)(C)C=O)cc(C(C)(C)C)c1O	–	–	–	–	0	65	–	–
CC(C)(Br)C(=O)c1cc(C(C)(C)C)c(O)c(C(C)(C)C)c1	–	–	–	–	0	60	–	–
